# Active and inactive are the calls of the source. The calls are words filed in the database; no cut-off is given here.
# Tests used:
# HepG2 [1] = assay: Antitumor activity against human HepG2 cells xenografted in BALB/c mouse assessed as induction of ER stress by measuring increase in CHOP level in tumor tissue at 10 to 20 mg/kg/day, ip administered for 15 days by immunohistochemical analysis; assay type: functional, organism-based; conditions: dose 10-20 mg/kg/day, time 15.0 day
# In short: (§1)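 HepG2 cells (5×10^6) injected subcutaneously into flanks of 4-week-old male Balb/c nude mice. At about 100 mm³, 15 mice were randomized to vehicle, 10 or 20 mg/kg i.p. once daily for 15 days. Tumors were then excised for immunostaining of paraffin sections (5 μm) or for western blot.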
# HepG2 [2] = assay: Antitumor activity against human HepG2 cells xenografted in BALB/c mouse assessed as induction of autophagy by measuring increase in LC3-II level in tumor tissue at 10 to 20 mg/kg/day, ip administered for 15 days by immunohistochemical analysis; assay type: functional, organism-based; conditions: dose 10-20 mg/kg/day, time 15.0 day; in short: as §1
# HepG2 [3] = assay: Induction of autophagy in human HepG2 cells assessed as increase in LC3-II expression at 2 uM measured after 4 to 6 hrs by Western blot analysis; assay type: functional, cell-based; conditions: time 4-6 hrs
# In short: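 HepG2 exposed to 2.0 µM over a time course; Nur77, Bip, p-EIF2a, TRB3 and LC3 levels followed by Western blot of RIPA lysates.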
# HepG2 [4] = assay: Induction of apoptosis in human HepG2 cells assessed as cleaved caspase-3 expression at 2 uM pretreated with ER stress inhibitor, 4-PBA for 2 hrs followed by incubation with compound for 12 hrs by Western blot analysis; assay type: functional, cell-based
# In short: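 HepG2 cells grown to confluence were pretreated 2 h with 2 mM 3-MA (autophagy inhibitor) or 2 mM 4-PBA (ER stress inhibitor), then exposed to compound for 12 h. Proteins (40–80 µg, RIPA lysate) were resolved by SDS-PAGE and blotted for PARP, cleaved caspase-3/-9, Bcl-2 and Bax, with chemiluminescent detection.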
# HepG2 [5] = assay: Antitumor activity against human HepG2 cells xenografted in BALB/c mouse assessed as reduction in PCNA expression in tumor tissue at 10 to 20 mg/kg/day, ip for 15 days by western blot analysis; assay type: functional, organism-based; conditions: dose 10-20 mg/kg/day, time 15.0 day; in short: as §1
# SMMC-7721 [6] = assay: Induction of autophagy in human SMMC-7721 cells assessed as increase in Beclin 1 expression measured at 12 hrs by Western blot analysis; assay type: functional, cell-based; conditions: dose 0.5-2 µM
# In short: (§2)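 HepG2, QGY-7703 and SMMC-7721 treated with graded concentrations for 12 h. Lysed in RIPA with inhibitors; 40-80 µg protein separated by SDS-PAGE, blotted to nitrocellulose, blocked 1 h in 5% milk, primary antibodies overnight (LC3, Beclin1, Bip, CHOP, TRB3), HRP secondaries, chemiluminescence.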
# HepG2 [7] = assay: Induction of morphological changes in human HepG2 cells assessed as cell shrinkage at 1 to 2 uM incubated for 6 to 12 hrs by phase contrast microscopic analysis; assay type: functional, cell-based; conditions: dose 1-2 µM, time 6-12 hrs
# In short: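 HepG2 cells given graded concentrations; morphology monitored at set time points by phase-contrast optical microscopy.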
# QGY-7703 [8] = assay: Induction of autophagy in human QGY-7703 cells assessed as increase in LC3-II expression measured after 12 hrs by Western blot analysis; assay type: functional, cell-based; conditions: dose 0.5-2 µM; in short: as §2
# SMMC-7721 [9] = assay: Inhibition of colony formation in human SMMC-7721 cells at 2 uM incubated for 24 hrs measured after cell culturing for 15 days in normal medium by crystal violet staining based assay; assay type: functional; conditions: time 16.0 day
# In short: (§3)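 500 HepG2, QGY-7703 or SMMC-7721 cells per well allowed to attach 24 h, exposed to DMSO or 2.0 µM for 24 h, then grown 15 days in plain medium. Colonies fixed 30 min in 4% paraformaldehyde, stained 15 min with 0.1% crystal violet, photographed and counted.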
# HepG2 [10] = assay: Induction of endoplasmic reticulum stress in human HepG2 cells assessed as increase in TRB3 protein expression incubated for 12 hrs by Western blot analysis; assay type: functional, cell-based; conditions: dose 0.5-2 µM; in short: as §2
# HepG2 [11] = assay: Induction of apoptosis in human HepG2 cells assessed as increase in PARP cleavage at 2 uM measured after 12 hrs by Western blot analysis
# HepG2 [12] = assay: Disruption of mitochondrial membrane potential in human HepG2 cells transfected with shNur77 assessed as green fluorescence intensity at 2 uM incubated for 12 hrs by JC-1 staining based flow cytometry (reference value: 44890 units); assay type: functional
# L02 = assay: Cytotoxicity against human L02 cells assessed as reduction in cell viability incubated for 48 hrs by MTT assay; assay type: cell-based; conditions: L02, 48 h
# In short: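 MTT assay after 48 h exposure at six concentrations, range chosen by cytotoxicity. Inhibition = (ODcontrol − ODtest)/ODcontrol × 100%; IC50 is the concentration halving OD versus untreated cells. Means ± SD of three independent determinations. HepG2 and SMMC-7721 grown in DMEM, QGY-7703 and LO2 in RPMI 1640, with 10% FBS at 37 °C.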
# QGY-7703 [13] = assay: Induction of endoplasmic reticulum stress in human QGY-7703 cells assessed as increase in TRB3 protein expression incubated for 12 hrs by Western blot analysis; assay type: functional, cell-based; conditions: dose 0.5-2 µM; in short: as §2
# QGY-7703 [14] = assay: Induction of endoplasmic reticulum stress in human QGY-7703 cells assessed as increase in bip protein expression incubated for 12 hrs by Western blot analysis; assay type: functional, cell-based; conditions: dose 0.5-2 µM; in short: as §2
# HepG2 [15] = assay: Induction of endoplasmic reticulum stress in human HepG2 cells assessed as increase in CHOP protein expression incubated for 12 hrs by Western blot analysis; assay type: functional, cell-based; conditions: dose 0.5-2 µM; in short: as §2
# SMMC-7721 [16] = assay: Induction of endoplasmic reticulum stress in human SMMC-7721 cells assessed as increase in CHOP protein expression incubated for 12 hrs by Western blot analysis; assay type: functional, cell-based; conditions: dose 0.5-2 µM; in short: as §2
# [17] = molecular target: Nuclear receptor subfamily 4immunitygroup A member 1 (Homo sapiens, UniProt P22736); assay: Binding affinity to Nur77 ligand binding domain (unknown origin) assessed as fast association/dissociation kinetics by surface plasmon resonance analysis; conditions: filed as modulator
# Nuclear receptor subfamily 4immunitygroup A member 1, sequence (P22736 whole entry, the tested form may be a part): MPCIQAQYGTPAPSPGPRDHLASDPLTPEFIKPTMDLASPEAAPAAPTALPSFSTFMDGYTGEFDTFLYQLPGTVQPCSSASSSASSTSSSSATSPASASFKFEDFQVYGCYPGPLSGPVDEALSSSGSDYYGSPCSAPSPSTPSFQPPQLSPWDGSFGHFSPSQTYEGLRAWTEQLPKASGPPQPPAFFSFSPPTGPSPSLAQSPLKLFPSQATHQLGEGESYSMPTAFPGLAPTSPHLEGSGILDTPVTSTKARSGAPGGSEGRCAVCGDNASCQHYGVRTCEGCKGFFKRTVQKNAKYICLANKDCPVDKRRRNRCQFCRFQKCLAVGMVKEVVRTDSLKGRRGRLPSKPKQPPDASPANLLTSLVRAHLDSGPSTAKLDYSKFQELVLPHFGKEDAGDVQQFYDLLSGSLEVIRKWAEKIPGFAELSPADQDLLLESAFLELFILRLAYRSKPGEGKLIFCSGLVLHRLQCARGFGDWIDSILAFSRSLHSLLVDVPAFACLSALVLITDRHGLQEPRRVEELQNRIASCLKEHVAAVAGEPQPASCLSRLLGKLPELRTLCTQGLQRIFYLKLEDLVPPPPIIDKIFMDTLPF
# In short: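 SPR with Nur77-LBD, analyte injected at a series of concentrations; KD (equilibrium dissociation constant) and association/dissociation kinetics derived from the sensorgrams.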
# QGY-7703 [18] = assay: Inhibition of colony formation in human QGY-7703 cells at 2 uM incubated for 24 hrs measured after cell culturing for 15 days in normal medium by crystal violet staining based assay; assay type: functional; conditions: time 16.0 day; in short: as §3
# HepG2 [19] = assay: Antitumor activity against human HepG2 cells xenografted in BALB/c mouse assessed as induction of autophagy by measuring increase in Beclin1 level in tumor tissue at 10 to 20 mg/kg/day, ip administered for 15 days by western blot analysis; assay type: functional, organism-based; conditions: dose 10-20 mg/kg/day, time 15.0 day; in short: as §1
# HepG2 [20] = assay: Induction of apoptosis in human HepG2 cells transfected with shRNA assessed as live cells at 2 uM incubated for 12 hrs by Annexin V-FITC/PI staining based flow cytometry (reference value: 92.6%); assay type: functional
# HepG2 [21] = assay: Antitumor activity against human HepG2 cells xenografted in BALB/c mouse assessed as tumor growth inhibition at 20 mg/kg/day, ip administered for 15 days; assay type: functional; conditions: 360 h, time 15 day
# In short: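 Subcutaneous flank xenograft of 5×10^6 HepG2 cells in 4-week-old male Balb/c nude mice. At about 100 mm³, 15 mice were randomized into three groups: vehicle, 10 or 20 mg/kg i.p. daily for 15 days. Tumor size was measured every day, and tumors were excised and weighed at the end.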
# HepG2 [22] = assay: Induction of apoptosis in human HepG2 cells assessed as late apoptotic cells at 2 uM incubated for 12 hrs by Annexin V-FITC/PI staining based flow cytometry (reference value: 1.1 to 2.75%); assay type: functional
structure (smiles),measurement,setting,value
COc1cccc2c(Nc3ccc4[nH]c(C(=O)N/N=C/c5ccc(SC)cc5)cc4c3)cc(C)nc12,Activity,HepG2 [1],Active
same,Activity,HepG2 [2],Active
same,Activity,HepG2 [3],Active
same,Activity,HepG2 [4],inactive
same,Activity,HepG2 [5],Active
same,Activity,SMMC-7721 [6],Dose-dependent effect
same,Activity,HepG2 [7],Active
same,Activity,QGY-7703 [8],Dose-dependent effect
same,inhibition,SMMC-7721 [9],Active
same,Activity,HepG2 [10],Dose-dependent effect
same,Activity,HepG2 [11],Active
same,Activity,HepG2 [12],52452 U
same,IC50,L02,> 20 µM
same,Activity,QGY-7703 [13],Dose-dependent effect
same,Activity,QGY-7703 [14],Dose-dependent effect
same,Activity,HepG2 [15],Dose-dependent effect
same,Activity,SMMC-7721 [16],Dose-dependent effect
same,Activity,[17],Active
same,inhibition,QGY-7703 [18],Active
same,Activity,HepG2 [19],Active
same,Activity,HepG2 [20],59.8%
same,inhibition in vivo at 20 mg/kg/day,HepG2 [21],62.4%
same,Activity,HepG2 [22],55.6%
